UPR XBP1 act = adaptive UPR (XBP1) activation | CHO-XBP1 luciferase reporter, IRE1-XBP1 UPR activation, luminescence; percent of tunicamycin response, DMSO as zero | activation, % at 20 µM | hit rate 0.33% among 330,000 | AID 463104;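 active = versus positive control, 20 µM dose yields 30% or more activation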;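 also: 100% = tunicamycin at 10 µg/mL and 0% = DMSO only wells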
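assay system = CHO-XBP1 luciferase reporter cells | amount = 1000 cells/well | buffer or medium = F12 plus 10% FBS | compound dosing = single point, 20 µM final compound, 1% DMSO | incubation = 16-18 h cell attachment at 37 °C, then 6 h compound exposure | detection = Steady-Glo luminescence read | controls = tunicamycin 10 µg/mL and vehicle-only wells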
CHOP UPR activ = apoptotic UPR (CHOP) activation; CHO-CHOP luciferase reporter, luminescence; percent of tunicamycin response over DMSO baseline; activation, % at 10 µM; hit rate 0.34% among 330,000; AID 449763;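 active = at 10 µM dose, activation of 40% or more, normalized to positive control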;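 also: 100% = tunicamycin at 10 µg/mL and 0% = DMSO alone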
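Test system: CHO-CHOP cells, stable luciferase reporter of PERK-eIF2a-CHOP signalling | Quantity: 500 CHO-CHOP cells per well | Buffer or medium: F12 plus 10% serum | Compound dosing: 10 µM single point, 0.5% DMSO | Schedule: 6 h compound treatment, 37 °C | Signal: Luciferase luminescence | Control set: Tunicamycin high control, DMSO low control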
T cruzi inh = T. cruzi replication inhibition. T. cruzi beta-gal in NIH3T3, luminescence, 90 h. inhibition, % (concentration not given with the values). hit rate 1.4% among 300,000. AID 1885;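 active = mean inhibition across valid replicates above about 55%, limit read from the data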;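 also: signal also drops with host cell toxicity which is not excluded here; 0% = plate median of DMSO wells and 100% = zero luminescence signal; higher percent means less beta-gal luminescence so fewer parasites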
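compound dosing = single 50 nL compound addition per well in DMSO | material = NIH/3T3 host cells with β-galactosidase reporter T. cruzi | input = 5,000 host fibroblasts per well | timing = ≥90 h infection period, 3 h prior cell attachment | read-out basis = percent inhibition of parasite-derived β-gal signal | detection = GalScreen β-gal luminescence, detergent lysis, 60 min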
Dynein cargo inh = blocks dynein driven cargo transport along microtubules | 3617.4 mouse cells, GR-EGFP nuclear translocation imaging; test concentration mostly 20 µM; stimulated with dexamethasone, 1 µM; stronger effect = lower value | z-score, hits read low | hit rate 0.47% among 220,000 | AID 1381;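 active = plate z-score of nuclear minus cytoplasmic receptor signal below a set negative limit, without overly bright fluorescence or cell loss, cut at about -3.5 in these data, passing the limit was not always enough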;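 also: z-score of nuclear minus cytoplasmic ring GR-EGFP intensity difference per well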
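Schedule: 48 h induction, then 1 h compound, then 30 min agonist, 37 °C. Buffer or medium: tetracycline-free induction medium containing charcoal-stripped FBS. Reagent: 1.0 µM final dexamethasone stimulus. Evaluation: nuclear versus cytoplasmic GR-EGFP signal, averaged per well. Signal: high-content fluorescence imaging after fixation.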
L major viab = Leishmania major promastigote growth inhibition; Leishmania major promastigotes, resazurin fluorescence viability; inhibition, % at 10 µM; hit rate 9% among 200,000; in the data active = inhibition above about 50%;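 also: promastigotes grown with compound for 44 hours at 28 °C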
CHOP inh = inhibitors of CHOP induction in ER stress response. CHO-K1 CHOP-promoter luciferase, tunicamycin-induced, 15-18 h. inhibition, % at 10 µM. hit rate 3.8% among 220,000. AID 2732;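 active = compounds that reduced the stress-induced luciferase reporter signal by more than about 70% of percent inhibition, limit read from the data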;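 also: 0% = tunicamycin plus vehicle and 100% = wells without tunicamycin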
* hit, by the source's call; ? = inconclusive; / = not tested or not shown. This is one part of a sample in which hits are shown more often than they occur.

SMILES | UPR XBP1 act | CHOP UPR activ | T cruzi inh | Dynein cargo inh | L major viab | CHOP inh
Cc1nc(-c2ccc(NC(=O)c3ccco3)cc2)cs1 | -8.8 | -9.5 | -10.6 | / | / | /
C[C@H](NC(=O)C1CC(=O)N(c2ccc3c(c2)OCCO3)C1)C(=O)N1CCCCC1 (stereo partly specified) | 0.2 | 1.8 | -10.5 | / | / | /
CCCN1C(=O)C(Cc2nc3ccccc3c(=O)n2-c2ccccc2)c2ccccc21 (stereo unspecified) | 1.2 | -1.2 | 40.1 | 1.18 | 89.2* | 8.6
Cc1c(CCOC(=O)c2cc([N+](=O)[O-])cc([N+](=O)[O-])c2)sc[n+]1CC(=O)c1ccc(Br)cc1 | -3.6 | -2.5 | 57.5* | 1.36 | 99.6* | 9.1
CCOc1ccc(NC(=O)CN(C)S(=O)(=O)c2ccc3c(c2)CCC(=O)N3)cc1 | -2.8 | -0.7 | -1.4 | 0.403 | / | 8.7
Cc1cc(C)cc(NC(=O)C[n+]2ccccc2)c1 | -1.6 | -2.2 | -5.5 | / | / | /
Cc1ccc(-c2cnc(-c3ccccc3C(=O)O)o2)cc1 | 0.4 | 6.2 | -8.1 | / | / | /
O=C(N=C1c2ccccc2CN1c1ccccc1)c1cccc([N+](=O)[O-])c1 | 0.1 | 2.7 | -12.8 | 0.991 | 5.9 | 3.7
O=C(CSc1nnc(-c2c[nH]c3ccccc23)o1)N(Cc1ccccc1)c1ccc(F)cc1 | 7.8 | 1.2 | 54.6* | -0.586 | 64.3* | 71.5*
O=S(=O)(c1ccc(Br)cc1)N1CCCN(Cc2ccccc2F)CC1 | -3.5 | 2.1 | 10.0 | 0.00734 | 50.2* | 26.4
CC(C)c1ccc(C2CC(c3ccc(Br)cc3)=NN2C(N)=S)cc1 (stereo unspecified) | 3.4 | 6.4 | -5.1 | 0.331 | 37.8 | 50.5
COc1ccccc1CC(=O)Nc1ccc2c(c1)C(=O)NC2=O | 1.1 | -2.8 | -4.9 | 3.22 | 100.2* | 26.5
CN(C(=O)COc1cc(=O)n(C)c2ccccc12)c1cccc(Cl)c1 | -1.4 | 0.5 | 4.0 | 3.54 | 15.3 | 19.1
O=C(NCc1ccc2c(c1)OCO2)C1CCCN1C(=O)Nc1ccc(F)cc1 (stereo unspecified) | 0.2 | 1.3 | -8.4 | 0.031 | 91.7* | 33.8
CCCc1cc(=O)[nH]c(SCC(=O)Nc2cc(S(=O)(=O)N3CCCCC3)ccc2C)n1 | -1.1 | -1.3 | / | / | / | /
c1ccc(-c2ccccc2OCCCN2CCOCC2)cc1 | -1.5 | 1.8 | 11.6 | -0.362 | 39.9 | 28.7
COc1ccc(-c2cn(Cc3ccc(C(=O)NCc4ccc(C)cc4)cc3)c(C(C)N)n2)cc1 (stereo unspecified) | 26.3 | 8.8 | 41.5 | / | / | /
Cc1noc(NS(=O)(=O)c2ccc(NC(=O)c3ccccc3NS(=O)(=O)c3ccc(F)cc3)cc2)c1C | -3.6 | 0.6 | / | / | / | /
CNC1=C(N(C(C)=O)c2ccc(Br)cc2)C(=O)c2ccccc2C1=O | / | / | 70.3* | 0.205 | 99.2* | -12.8
Cc1cc(=O)[nH]c2ccccc12 | 0.4 | -0.3 | 0.9 | -0.509 | -2.2 | -16.8
N#Cc1cnc2c(-c3ccccc3)c(-c3ccccc3)nn2c1N | 9.9 | 0.1 | 9.7 | -0.547 | 20.5 | 77.8*
O=C(Cn1cnc([N+](=O)[O-])n1)N/N=C/c1ccc2ccccc2c1 | 1.1 | 0.4 | 61.5* | -0.814 | 96.2* | 17.8
N#Cc1ccc(N=c2ssnc2Cl)cc1 | -1.7 | 4.0 | -14.6 | 0.948 | -7.4 | 86.4*
COc1cccc(CC2(CO)CCCN(Cc3cnn(-c4ccccc4)c3)C2)c1 (stereo unspecified) | 0.7 | -0.6 | ? | 0.0324 | 90.0* | 0.4
Cc1nc(-c2ccncc2)sc1C(=O)Nc1ccc(Cl)cc1 | -1.7 | 0.3 | 3.5 | 0.0367 | -3.6 | 8.1
SMILES | UPR XBP1 act | CHOP UPR activ | T cruzi inh | Dynein cargo inh | L major viab | CHOP inh
O=C(N/N=C\c1c(O)ccc2ccccc12)c1ccc(S(=O)(=O)N2CCCCC2)cc1 | -0.1 | -0.9 | 57.7* | 1.59 | 99.9* | 64.8
COc1ccc(C2/C(=C(\O)c3ccc4c(c3)CC(C)O4)C(=O)C(=O)N2Cc2cccnc2)c(OC)c1 (stereo unspecified) | -2.7 | -0.4 | -4.4 | / | / | /
CC(c1ccccc1)N(C)C(=O)CSc1nnc(C2CC2)n1C1CC1 (stereo unspecified) | -1.2 | -1.3 | / | / | / | /
CCN(CC)S(=O)(=O)c1ccc(Nc2nc3ccccc3n3nnnc23)cc1 | 4.8 | 5.1 | 39.2 | -0.488 | 67.4* | -3.5
O=[N+]([O-])c1cc2c(cc1/C=N/n1c(-c3ccccc3)n[nH]c1=S)OCO2 | -0.9 | 3.3 | 12.7 | 0.908 | 53.4* | -28.0
CCNc1nc(NCC)nc(SCCOC(=O)Nc2ccc(Cl)cc2Cl)n1 | 1.7 | 1.1 | 3.7 | 0.198 | 3.4 | 63.6
CN(C)S(=O)(=O)c1ccc2nnn(O)c2c1 | -0.8 | 0.0 | -7.6 | 0.65 | -4.0 | 5.3
COc1ccccc1-c1c(-c2ccc(OCC(=O)NN)cc2O)n[nH]c1C(F)(F)F | -1.6 | 0.2 | -5.9 | 0.357 | 87.2* | -1.8
COc1ccc(/C=C/C(=O)NC(=S)NNC(=O)c2cc(OC)c(OC)c(OC)c2)cc1OC | 0.8 | -1.5 | -2.1 | 0.909 | / | 14.6
Cc1ccc(NC(=O)CNC(C)c2ccccc2)cc1 (stereo unspecified) | 3.0 | 2.6 | 21.6 | / | / | /
Fc1ccc(OCCCCCCN2CCCC2)cc1 | -1.0 | 0.6 | 53.3 | -0.741 | 95.1* | 28.8
COC(=O)c1ccc(NC(=O)c2ccc3c(c2)NC(=O)C2CCCN32)cc1 (stereo unspecified) | -5.7 | -3.1 | / | / | / | /
O=[N+]([O-])c1cccc(-c2nc(N3CCOCC3)c3ccccc3n2)c1 | / | / | / | 0.556 | 5.5 | 8.6
Cc1nc(C)c(C(=O)Nc2ccc(Oc3ccccc3)cc2)o1 | 0.4 | 1.3 | -7.6 | 0.904 | 76.2* | /
Cc1ccc(NC(=O)CN(C)Cc2nc3c(Br)cc(Br)cc3c(=O)[nH]2)cc1 | 1.4 | 0.5 | -17.3 | -0.515 | -6.6 | 51.9
COc1ccc2nc(C(F)(F)C(F)(F)F)c(C#N)c(N)c2c1 | -2.4 | 1.0 | -21.4 | -0.647 | 0.8 | 81.2*
Cc1ccsc1/C=N/Nc1ccc(C(=O)O)cc1 | -9.8 | -8.7 | -14.5 | / | / | /
COc1ccc(C(=O)COC(=O)c2cc(S(=O)(=O)N3CCCCC3)ccc2N2CCOCC2)c(OC)c1 | 2.9 | 1.5 | 45.6 | / | / | /
Cc1ccc(NS(=O)(=O)c2ccc(NC(=O)c3cccs3)cc2)cc1 | -4.4 | -2.0 | 10.7 | -0.16 | -0.3 | 77.3*
Cc1ccccc1-n1c(SCC(=O)NC(N)=O)nc2sc(-c3ccccc3)cc2c1=O | -2.3 | 3.1 | 6.2 | -0.583 | 60.9* | 37.9
CCN(CC)S(=O)(=O)c1cc(NC(=O)c2n[nH]c(=O)c3ccccc23)ccc1C | -5.5 | 0.2 | 4.2 | 0.623 | 66.0* | 43.7
CCOC(=O)c1cc(C)sc1/N=C/C1C(=O)CC(C)(C)CC1=O | 0.8 | 6.7 | -25.7 | 0.734 | 2.4 | 28.0
C1=CCN(Cc2ccccc2)C1 | -6.2 | -0.4 | -10.1 | / | / | /

Screening results as filed in PubChem BioAssay.
